Marks after values point to notes of the source that are not given here.
How the values were obtained:
apo-transferrin (apoTf) = apo-transferrin (apoTf) (Homo sapiens, UniProt P02787); test: Stability assessment in apoTf solution; type: in vitro ADME; details: 74 kBq/100 μL added to same volume of 0.2 mM apoTf in 200 mM sodium bicarbonate buffer pH 7.4 (ApoTf 0.1 mM), 37 °C, 5% CO2, RP-TLC, mean ± SD (n = 5)
In short: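 [67Ga]-labelled test compound was HPLC-purified and taken up in D-PBS(−). 74 kBq/100 μL was mixed with an equal volume of 0.2 mM (stock) apoTf in 200 mM sodium bicarbonate, pH 7.4. The mix was held at 37 °C under 5% CO2. At 3 and 24 h, 5 μL aliquots were analysed by RP-18 TLC in 0.1% aqueous TFA/MeCN with 0.1% TFA (2:3).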

[1] = Ga complex with N3O3 configuration, 1.5 h; cited from earlier work

Sequence of apo-transferrin (apoTf) (P02787 20-698): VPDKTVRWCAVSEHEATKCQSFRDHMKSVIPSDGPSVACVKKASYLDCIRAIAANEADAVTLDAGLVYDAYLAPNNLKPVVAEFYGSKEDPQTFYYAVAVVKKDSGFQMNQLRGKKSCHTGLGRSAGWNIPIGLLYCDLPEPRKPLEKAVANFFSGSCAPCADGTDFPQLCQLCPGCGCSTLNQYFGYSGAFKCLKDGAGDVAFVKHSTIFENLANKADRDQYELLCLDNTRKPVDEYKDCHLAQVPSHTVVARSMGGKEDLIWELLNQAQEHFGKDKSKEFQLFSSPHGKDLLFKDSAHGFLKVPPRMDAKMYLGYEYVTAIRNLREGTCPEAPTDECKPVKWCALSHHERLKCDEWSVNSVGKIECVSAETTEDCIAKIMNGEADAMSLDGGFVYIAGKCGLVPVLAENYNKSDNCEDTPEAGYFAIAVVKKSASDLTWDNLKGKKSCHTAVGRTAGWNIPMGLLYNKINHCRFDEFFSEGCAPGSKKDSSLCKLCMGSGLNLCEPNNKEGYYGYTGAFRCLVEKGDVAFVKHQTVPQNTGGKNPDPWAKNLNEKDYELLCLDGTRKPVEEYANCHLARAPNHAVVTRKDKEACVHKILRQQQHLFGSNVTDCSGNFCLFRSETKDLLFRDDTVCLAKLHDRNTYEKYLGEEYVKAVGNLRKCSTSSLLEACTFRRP

| Structure (SMILES) | Stability of 67Ga-labeled model chelators, ApoTf (0.1 mM), 3 h (apo-transferrin (apoTf)) | Stability of 67Ga-labeled model chelators, ApoTf (0.1 mM), 24 h (apo-transferrin (apoTf)) | Ga complex decomposed in human serum [1] |
| --- | --- | --- | --- |
| O=C([O-])CN1CCN(CC(=O)[O-])CCN(Cc2ccc([N+](=O)[O-])cc2)CCN(CC(=O)[O-])CC1.[67Ga+3] [[^67Ga]Ga-p-NO2-Bn-DO3A] | 93.8 ± 0.6 ^b | 67.5 ± 0.6 ^b |  |
| O=C([O-])CN1CCN(CC(=O)[O-])CCN(CC(=O)[O-])CCN(CC(=O)[O-])CC1.[67Ga+3] [[^67Ga]Ga-DOTA, reference compound] | 96.4 ± 0.2 | 89.6 ± 0.5 |  |
| CCCCNC(=O)CN1CCN(CC(=O)[O-])CCN(CC(=O)[O-])CCN(CC(=O)[O-])CC1.[67Ga+3] [[^67Ga]Ga-DO3AM^Bu] | 87.4 ± 0.5 ^b ^c | 43.1 ± 1.1 ^b ^c |  |
| O=C(O)CN1CCOCCN(CC(=O)O)CCN(CC(=O)O)CC1 [oxo-DO3A] |  |  | > 80% |
| O=C([O-])CN1CCN(CC(=O)[O-])CCN(CC(=O)[O-])C(Cc2ccc([N+](=O)[O-])cc2)CN(CC(=O)[O-])CC1.[67Ga+3] (centres unmarked) [[^67Ga]Ga-p-NO2-Bn-DOTA (A)] | 95.1 ± 1.2 ^d ^e ^f | 90.3 ± 0.7 ^c ^d ^e ^f |  |
| CCCCNC(=O)CCC(C(=O)[O-])N1CCN(CC(=O)[O-])CCN(CC(=O)[O-])CCN(CC(=O)[O-])CC1.[67Ga+3] (centres unmarked) [[^67Ga]Ga-DOTAGAM^Bu] | 80.0 ± 1.3 ^b ^c ^d | 27.5 ± 4.6 ^b ^c ^d |  |
